Calls of active or inactive are those of the source.
Assays:
HUVEC [1] = assay: Effect on CKS1B gene expression in serum-starved HUVEC after 6 hrs by microarray analysis relative to control; type: functional, Homo sapiens
Procedure, shortened: (§1)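 Serum-starved confluent HUVEC treated with 2 μM compound or DMSO in 2.5% FBS for 6 h or 24 h; RNA hybridized to Illumina Human-HT12 arrays. Data background-corrected, vst-transformed and rsn-normalized. Differential probes called by moderated paired t-test (limma) at p < 0.05 and log2 fold change >|0.5| vs DMSO.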

HUVEC [2] = assay: Effect on ITGA2 gene expression in serum-starved HUVEC after 6 hrs by microarray analysis relative to control; type: functional, Homo sapiens
Procedure, shortened: (§2)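 Confluent, serum-starved HUVEC (pooled from 3–5 donors, passage ≤4) treated with 2 μM compound or vehicle with 2.5% FBS for 6 h or 24 h. Total RNA hybridized to Illumina Human-HT12 arrays. Data were background-corrected, vst-transformed and rsn-normalized. Hits called by moderated paired t-test versus DMSO-treated cells, p < 0.05 and log2 fold change >|0.5|.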

HUVEC [3] = assay: Effect on FILIP1L gene expression in serum-starved HUVEC after 6 hrs by microarray analysis relative to control; type: functional, Homo sapiens; procedure, shortened: as §2
HUVEC [4] = assay: Effect on RHOB gene expression in serum-starved HUVEC after 6 hrs by microarray analysis relative to control; type: functional, Homo sapiens
HUVEC [5] = assay: Effect on SLC30A7 gene expression in serum-starved HUVEC after 6 hrs by microarray analysis relative to control; type: functional, Homo sapiens
HUVEC [6] = assay: Effect on FABP4 gene expression in serum-starved HUVEC after 6 hrs by microarray analysis relative to control; type: functional, Homo sapiens
Procedure, shortened: (§3)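 Confluent serum-starved HUVEC (primary, pooled from 3–5 donors, passage ≤4) treated with 2 μM compound or DMSO vehicle in 2.5% FBS for 6 h or 24 h. Total RNA hybridized to Illumina Human-HT12 arrays, background-corrected, vst-transformed and rsn-normalized. Differential expression versus DMSO by moderated paired t-test (p < 0.05, |log2 fold change| > 0.5).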

HUVEC [7] = assay: Effect on ALDOC gene expression in serum-starved HUVEC after 6 hrs by microarray analysis relative to control; type: functional, Homo sapiens; procedure, shortened: as §1
HUVEC [8] = assay: Effect on CENPW gene expression in serum-starved HUVEC after 6 hrs by microarray analysis relative to control; type: functional, Homo sapiens; procedure, shortened: as §1
[9] = Downregulation of CCNA2 gene expression in serum-starved HUVEC at 2 uM after 24 hrs by qRT-PCR analysis; type: functional, cell-based; details: Homo sapiens
Procedure, shortened: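 Serum-starved confluent HUVEC treated with 2 μM compound or vehicle in 2.5% FBS for 24 h. Total RNA isolated and qRT-PCR run in triplicate (95 °C 5 min; 40 cycles of 95 °C 5 s, 58 °C 20 s, 72 °C 5 s), normalized to RPS18S. Fold change vs control, n = 3.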

HUVEC [10] = assay: Effect on AFAP1L1 gene expression in serum-starved HUVEC after 6 hrs by microarray analysis relative to control; type: functional, Homo sapiens; procedure, shortened: as §3
HUVEC [11] = assay: Effect on MYLIP gene expression in serum-starved HUVEC after 24 hrs by microarray analysis relative to control; type: functional, Homo sapiens
Procedure, shortened: (§4)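 Serum-starved confluent HUVEC (pooled from 3–5 donors, passage ≤4) were treated with 2 μM compound or vehicle in 2.5% FBS for 6 h or 24 h, and total RNA was isolated. Hybridization was on Illumina Human-HT12. Data were processed with bgAdjust, vst and rsn normalization. Changes versus DMSO were called by moderated paired t-test at p < 0.05 and |log2 fold change| > 0.5.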

HUVEC [12] = assay: Effect on CDC25C gene expression in serum-starved HUVEC after 6 hrs by microarray analysis relative to control; type: functional, Homo sapiens; procedure, shortened: as §3
HUVEC [13] = assay: Effect on AURKA gene expression in serum-starved HUVEC after 24 hrs by microarray analysis relative to control; type: functional, Homo sapiens; procedure, shortened: as §3
HUVEC [14] = assay: Effect on MVD gene expression in serum-starved HUVEC after 24 hrs by microarray analysis relative to control; type: functional, Homo sapiens; procedure, shortened: as §4
HUVEC [15] = assay: Effect on CCNA2 gene expression in serum-starved HUVEC after 24 hrs by microarray analysis relative to control; type: functional, Homo sapiens; procedure, shortened: as §3
HUVEC [16] = assay: Effect on TYMS gene expression in serum-starved HUVEC after 6 hrs by microarray analysis relative to control; type: functional, Homo sapiens
HUVEC [17] = assay: Effect on RN7SK gene expression in serum-starved HUVEC after 6 hrs by microarray analysis relative to control; type: functional, Homo sapiens
HUVEC [18] = assay: Effect on TGFBI gene expression in serum-starved HUVEC after 24 hrs by microarray analysis relative to control; type: functional, Homo sapiens
HUVEC [19] = assay: Effect on INSIG1 gene expression in serum-starved HUVEC after 6 hrs by microarray analysis relative to control; type: functional, Homo sapiens; procedure, shortened: as §2
HUVEC [20] = assay: Effect on TM4SF18 gene expression in serum-starved HUVEC after 24 hrs by microarray analysis relative to control; type: functional, Homo sapiens
HUVEC [21] = assay: Effect on MSMO1 gene expression in serum-starved HUVEC after 6 hrs by microarray analysis relative to control; type: functional, Homo sapiens; procedure, shortened: as §4
HUVEC [22] = assay: Effect on BHLHE40 gene expression in serum-starved HUVEC after 24 hrs by microarray analysis relative to control; type: functional, Homo sapiens; procedure, shortened: as §1
HUVEC [23] = assay: Effect on EIF3CL gene expression in serum-starved HUVEC after 24 hrs by microarray analysis relative to control; type: functional, Homo sapiens; procedure, shortened: as §3
HUVEC [24] = assay: Effect on KITLG gene expression in serum-starved HUVEC after 24 hrs by microarray analysis relative to control; type: functional, Homo sapiens; procedure, shortened: as §4
HUVEC [25] = assay: Effect on PLK4 gene expression in serum-starved HUVEC after 6 hrs by microarray analysis relative to control; type: functional, Homo sapiens; procedure, shortened: as §4
HUVEC [26] = assay: Effect on AIF1 gene expression in serum-starved HUVEC after 24 hrs by microarray analysis relative to control; type: functional, Homo sapiens; procedure, shortened: as §1
HUVEC [27] = assay: Effect on UHRF1 gene expression in serum-starved HUVEC after 6 hrs by microarray analysis relative to control; type: functional, Homo sapiens
HUVEC [28] = assay: Effect on SULT1C4 gene expression in serum-starved HUVEC after 24 hrs by microarray analysis relative to control; type: functional, Homo sapiens
HUVEC [29] = assay: Effect on DBI gene expression in serum-starved HUVEC after 6 hrs by microarray analysis relative to control; type: functional, Homo sapiens
Procedure, shortened: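 Serum-starved confluent HUVEC (primary, pooled from 3–5 donors, passage ≤4) treated with 2 μM test compound or DMSO vehicle (working dilutions ≤0.1% v/v) in presence of 2.5% FBS for 6 h or 24 h; total RNA hybridized to Illumina Human-HT12 arrays; background correction, vst, rsn normalization; moderated paired t-test versus DMSO, thresholds p < 0.05 and log2 fold change >|0.5|.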

HUVEC [30] = assay: Effect on HECW2 gene expression in serum-starved HUVEC after 6 hrs by microarray analysis relative to control; type: functional, Homo sapiens; procedure, shortened: as §2
HUVEC [31] = assay: Effect on PODXL gene expression in serum-starved HUVEC after 24 hrs by microarray analysis relative to control; type: functional, Homo sapiens; procedure, shortened: as §4
HUVEC [32] = assay: Effect on CDK1 gene expression in serum-starved HUVEC after 24 hrs by microarray analysis relative to control; type: functional, Homo sapiens; procedure, shortened: as §1
HUVEC [33] = assay: Effect on HINT3 gene expression in serum-starved HUVEC after 24 hrs by microarray analysis relative to control; type: functional, Homo sapiens; procedure, shortened: as §2
HUVEC [34] = assay: Effect on RNA18S5 gene expression in serum-starved HUVEC after 24 hrs by microarray analysis relative to control; type: functional, Homo sapiens
HUVEC [35] = assay: Effect on KIF22 gene expression in serum-starved HUVEC after 24 hrs by microarray analysis relative to control; type: functional, Homo sapiens; procedure, shortened: as §2

**Q.** For COc1ccc(Cn2nc(-c3ccccc3)c3cc(Cl)nc(N4CCNCC4)c32)cc1, which log2FC (HUVEC [1]) is on record?
**A.** -0.0514

**Q.** What about the log2FC (HUVEC [2]) of the same molecule?
**A.** 0.5417

**Q.** What about the log2FC (HUVEC [3]) of the same molecule?
**A.** 0.5185

**Q.** What about the log2FC (HUVEC [4]) of the same molecule?
**A.** -0.225

**Q.** And the log2FC (HUVEC [5])?
**A.** 0.512

**Q.** With COc1ccc(Cn2nc(-c3ccccc3)c3cc(Nc4ccc(N5CCN(C)CC5)cc4)nc(N4CCN(C)CC4)c32)cc1 as the molecule, how does the “fold change (FC)” value (HUVEC [6]) read?
**A.** 0.3036

**Q.** What about the “fold change (FC)” value (HUVEC [7]) of the same molecule?
**A.** 0.067

**Q.** And the log2FC (HUVEC [8])?
**A.** -0.2667

**Q.** What about the Activity [9] of the same molecule?
**A.** Active

**Q.** What about the “fold change (FC)” value (HUVEC [10]) of the same molecule?
**A.** 0.0116

**Q.** And the log2FC (HUVEC [11])?
**A.** -0.2675

**Q.** What about the “fold change (FC)” value (HUVEC [12]) of the same molecule?
**A.** -0.0013

**Q.** And the “fold change (FC)” value (HUVEC [13])?
**A.** -0.6725

**Q.** And the log2FC (HUVEC [14])?
**A.** 1.3802

**Q.** And the “fold change (FC)” value (HUVEC [15])?
**A.** -0.7529

**Q.** And the log2FC (HUVEC [16])?
**A.** -0.1879

**Q.** And the log2FC (HUVEC [17])?
**A.** -0.8368

**Q.** And the log2FC (HUVEC [18])?
**A.** -0.9058

**Q.** What about the “fold change (FC)” value (HUVEC [19]) of the same molecule?
**A.** 1.0454

**Q.** And the log2FC (HUVEC [20])?
**A.** 0.5978

**Q.** And the “fold change (FC)” value (HUVEC [21])?
**A.** 0.7741

**Q.** And the log2FC (HUVEC [22])?
**A.** 0.6018

**Q.** And the “fold change (FC)” value (HUVEC [23])?
**A.** -0.1982

**Q.** What about the log2FC (HUVEC [24]) of the same molecule?
**A.** 0.5605

**Q.** What about the “fold change (FC)” value (HUVEC [25]) of the same molecule?
**A.** 0.1554

**Q.** What about the log2FC (HUVEC [26]) of the same molecule?
**A.** -0.7905

**Q.** What about the “fold change (FC)” value (HUVEC [27]) of the same molecule?
**A.** 0.012

**Q.** And the log2FC (HUVEC [28])?
**A.** 0.5208

**Q.** And the “fold change (FC)” value (HUVEC [29])?
**A.** 0.0722

**Q.** What about the “fold change (FC)” value (HUVEC [30]) of the same molecule?
**A.** 0.4559

**Q.** And the log2FC (HUVEC [31])?
**A.** 0.6696

**Q.** What about the log2FC (HUVEC [32]) of the same molecule?
**A.** -0.5092

**Q.** Which results are given for COc1ccc(Cn2nc(-c3ccccc3)c3cc(Nc4ccc(N5CCN(C)CC5)cc4)nc(N4CCNCC4)c32)cc1?
**A.** log2FC (HUVEC [33]): 0.6699; log2FC (HUVEC [34]): 0.5309; log2FC (HUVEC [35]): -0.5297
